The record followed here is ChEMBL document CHEMBL4422700, “Trichothecenes from a Soil-Derived Trichoderma brevicompactum” (J Nat Prod, 2019).

For orientation: IC50 means the concentration that gives 50% inhibition. A word on the MIC: it is the lowest concentration that inhibits growth of the organism.

Values after ≈ are worked out from the molar mass of the structure shown. Active and inactive are the calls of the source. The rule behind the calls is not given here.

One assay has as its system Plasmodium falciparum. The experiment in a line: Antimalarial activity against multidrug-resistant Plasmodium falciparum K1 infected in erythrocytes assessed as reduction in [3H]-hypoxanthine incorporation incubated for 24 hrs before [3H]-hypoxanthine addition and measured after 24 hrs by microplate scintillation counting based microculture radioisotope technique. In kind it is functional, organism-based. The essentials: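 Ring-stage K1 culture in RPMI-1640 at 1.5% erythrocyte suspension and 1% parasitaemia, exposed to test solution at 37 °C under CO2 for 24 h. 3H-hypoxanthine (0.5 μCi per well) was then added and incubation continued 24 h. Incorporation was read by scintillation counting; % growth = CPM treated/CPM untreated × 100. Dihydroartemisinin served as standard.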

The subject of a further assay is Vero. The experiment in a line: Cytotoxicity against African green monkey Vero cells assessed as reduction in cell viability by resazurin microplate assay. In kind it is cell-based, Chlorocebus sabaeus. The essentials: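 Vero (African green monkey kidney fibroblast) cells, run in triplicate. Ellipticine served as positive control.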
In another assay the test system is KB. Kind of assay: Cytotoxicity against human KB cells assessed as reduction in cell viability by resazurin microplate assay. The class given is functional, cell-based. The essentials: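 KB cells tested by resazurin microplate assay. Ellipticine served as positive control.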
A further assay concerns Nannizzia gypsea. The experiment in a line: Antifungal activity against Microsporum gypseum by colorimetric broth microdilution method. In kind it is functional. In general terms: In broth dilution the organism is exposed to a series of concentrations in liquid medium.
The test system of the next assay is Cryptococcus neoformans. Kind of assay: Antifungal activity against flucytosine-resistant, Cryptococcus neoformans ATCC 90113 by colorimetric broth microdilution method. In kind it is functional.
Another assay has as its system Candida albicans. The experiment in a line: Antifungal activity against Candida albicans NCPF3153 by colorimetric broth microdilution method. In kind it is functional.
The mark [1] stands for this setting: Plasmodium falciparum, K1, read-out: IC50.

Turning to `CC(=O)O[C@@H]1C[C@H]2O[C@@H]3C=C(C)CC[C@]3(C)[C@]1(C)[C@]21CO1`, the results for the IC50 in the assay on Plasmodium falciparum (read-out: IC50), with Vero (vero) and in the assay on KB (kb) were 0.1 µM, 0.4 µM and 2.4 µM, respectively.
As to `Clc1ccc(COC(Cn2ccnc2)c2ccc(Cl)cc2Cl)c(Cl)c1` (configuration not stated) [MICONAZOLE], in the assay with Nannizzia gypsea, the MIC worked out at 1 µg/mL (≈ 2.4 µM).
In the case of `CC1=C[C@]23O[C@@H]4C[C@@H](O)[C@](C)([C@@]2(C)CC1)[C@]4(CO)O3`, the half-inhibitory concentration (IC50) in the assay with Plasmodium falciparum (setting [1]) came to 7.4 µM; in the assay on Vero (Chlorocebus sabaeus, Vero), 15.3 µM; in the assay with KB (Homo sapiens, KB) it was 44.7 µM. In addition, the MIC in the assay with Cryptococcus neoformans and in the assay on Candida albicans was 16 µg/mL (≈ 60.1 µM) each time. Moreover, in the assay on Nannizzia gypsea, the MIC entry was “inactive”.
Consider `CC(=O)O[C@@H]1C[C@H]2O[C@@H]3C[C@H](CO)CC[C@]3(C)[C@]1(C)[C@]21CO1`, for which the IC50 result is “Not Active” with Plasmodium falciparum, 45.9 µM in the assay on Vero (vero) and 116 µM in the assay with KB (kb). Also, the MIC entry in the assay on Cryptococcus neoformans, in the assay on Candida albicans and in the assay on Nannizzia gypsea was “inactive” each time.
For the compound `CC(=O)O[C@@H]1C[C@H]2O[C@@H]3C=C(C=O)CC[C@]3(C)[C@]1(C)[C@]21CO1`, the half-inhibitory concentration (IC50) in the assay on Plasmodium falciparum (read-out: IC50) is 9.6 µM; in the assay with Vero (vero), 9.9 µM; in the assay with KB (kb) it was 3.7 µM. In addition, in the assay with Nannizzia gypsea, the MIC result was “inactive”.
With `C[C@H]1C(O)O[C@@H]2O[C@@]3(C)CC[C@H]4[C@H](C)CCC1C24OO3` (some centres not stated), the IC50 in the assay on Plasmodium falciparum (setting [1]) turned out to be 0.0022 µM.
`Cc1c2ccncc2c(C)c2c1[nH]c1ccccc12` [ELLIPTECINE]: the IC50 with Vero (Chlorocebus sabaeus, Vero) came to 4.1 µM.
In the case of `C[C@@H]1[C@H](O)[C@@H](C)/C=C/C=C/C=C/C=C/C=C/C=C/C=C/[C@H](O[C@@H]2O[C@H](C)[C@@H](O)[C@H](N)[C@@H]2O)C[C@@H]2O[C@](O)(C[C@@H](O)C[C@@H](O)[C@H](O)CC[C@@H](O)C[C@@H](O)CC(=O)O[C@H]1C)C[C@H](O)[C@H]2C(=O)O` [AMPHOTERICIN B], the minimum inhibitory concentration (MIC) was found to be 0.25 µg/mL (≈ 0.271 µM) with Cryptococcus neoformans and 0.5 µg/mL (≈ 0.541 µM) in the assay with Candida albicans.
Take `CC(=O)O[C@@H]1C[C@H]2O[C@@H]3C=C(CO)CC[C@]3(C)[C@]1(C)[C@]21CO1`: the IC50 in the assay with Plasmodium falciparum (read-out: IC50) stood at 8.8 µM; in the assay with Vero (vero), 7.8 µM; in the assay on KB (kb), 20.6 µM. In addition, the MIC entry in the assay with Nannizzia gypsea was “inactive”.
Turning to `CC1=C[C@H]2O[C@@H]3C[C@@H](O)[C@](C)([C@@]2(C)CC1)[C@]31CO1` [TRICHODERMOL], the 50% inhibitory concentration (IC50) in the assay on Plasmodium falciparum (read-out: IC50) came to 7.1 µM; in the assay with Vero (vero), 6.9 µM; with KB (kb), 16.1 µM. For the same compound, the MIC result with Nannizzia gypsea is “inactive”.
